Where “and” joins values, the source holds several entries; their conditions need not be identical. Identical values can stand only once. One block for each compound: values may come before it.
Key:
Canis familiaris [1] = assay: Percent change in dP/dtmax (contractility) in anesthetized dogs at 1 mg/kg; assay type: functional, Canis lupus familiaris
Method in brief: (§1)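 Acutely instrumented anesthetized dogs, 30 min control period. Drug in saline or dilute HCl/NaOH diluted with saline, given i.v. cumulatively, 0.1 ml/kg over 1 min. Half-log doses 0.01–1.0 mg/kg, 10-30 min between doses. One compound per dog. Heart rate, aortic pressure and LV dP/dtmax recorded as change from preceding baseline. Values are means of two experiments.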

Canis familiaris [2] = assay: Percent change in blood pressure in anesthetized dogs at 0.01 mg/kg; assay type: functional, Canis lupus familiaris; method in brief: as §1
Canis familiaris [3] = assay: Percent change in heart rate in anesthetized dogs at a 0.01 mg/kg; assay type: functional, Canis lupus familiaris; method in brief: as §1
Canis familiaris [4] = assay: Percent change in blood pressure in anesthetized dogs at 0.03 mg/kg; assay type: functional, Canis lupus familiaris; method in brief: as §1
Canis familiaris [5] = assay: Percent change in dP/dtmax was measured in anesthetized dogs at a dose of 0.01 mg/kg; assay type: functional, Canis lupus familiaris; method in brief: as §1
Canis familiaris [6] = assay: Percent change in heart rate in anesthetized dogs at 0.31 mg/kg; assay type: functional, Canis lupus familiaris; method in brief: as §1
Canis familiaris [7] = assay: Percent change in heart rate in anesthetized dogs at 0.03 mg/kg; assay type: functional, Canis lupus familiaris; method in brief: as §1
Canis familiaris [8] = assay: Percent change in heart rate in anesthetized dogs at 0.1 mg/kg; assay type: functional, Canis lupus familiaris; method in brief: as §1
Canis familiaris [9] = assay: Percent change in blood pressure in anesthetized dogs at 0.1 mg/kg; assay type: functional, Canis lupus familiaris; method in brief: as §1
Canis familiaris [10] = assay: Percent change in heart rate in anesthetized dogs at 1 mg/kg; assay type: functional, Canis lupus familiaris; method in brief: as §1
Canis familiaris [11] = assay: Percent change in blood pressure in anesthetized dogs at 1 mg/kg; assay type: functional, Canis lupus familiaris; method in brief: as §1
Canis familiaris [12] = assay: Percent change in blood pressure in anesthetized dogs at 0.31 mg/kg; assay type: functional, Canis lupus familiaris; method in brief: as §1
[13] = biological target: Phosphodiesterase 3 (Cavia porcellus); assay: Inhibition of guinea pig phosphodiesterase type III
[14] = biological target: Phosphodiesterase 3 (Cavia porcellus); assay: as above; remark: listed apart in the source
Canis familiaris [15] = assay: Percent change in blood pressure in anesthetized dogs 1 mg/kg; assay type: functional, Canis lupus familiaris; method in brief: as §1
Canis familiaris [16] = assay: Percent change in heart rate in anesthetized dogs; assay type: functional, Canis lupus familiaris; method in brief: as §1

Structure (SMILES): Cl.O=C1CCC(c2cn(Cc3ccccc3)c(-c3ccccc3)n2)=NN1
Change (Canis familiaris [1]): 3% | Change (Canis familiaris [2]): 1% | Change (Canis familiaris [3]): 2% | Change (Canis familiaris [4]): -0.5% | Change (Canis familiaris [5]): 2.5% and 4.5% and 12.5% and 10.5% | Change (Canis familiaris [6]): 18.5% | Change (Canis familiaris [7]): 1.5% | Change (Canis familiaris [8]): 19% | Change (Canis familiaris [9]): 0% | Change (Canis familiaris [10]): 8% | Change (Canis familiaris [11]): -4.75% | Change (Canis familiaris [12]): -4.5%

Structure (SMILES): Oc1ccc(-c2ccc(-c3ncc[nH]3)cc2)nn1
Change (Canis familiaris [2]): -1% | Change (Canis familiaris [3]): 1.5% | Change (Canis familiaris [4]): -2.5% | Change (Canis familiaris [6]): 30.5% | Change (Canis familiaris [7]): 12.5% | Change (Canis familiaris [8]): 31.5% | Change (Canis familiaris [9]): -26% | Change (Canis familiaris [12]): -26.5%

Structure (SMILES): Cn1cc(-c2ccc(O)nn2)nc1-c1ccccc1
Change (Canis familiaris [1]): 186% | Change (Canis familiaris [2]): -1.5% | Change (Canis familiaris [3]): 1.5% | Change (Canis familiaris [4]): -0.25% | Change (Canis familiaris [6]): 50.5% | Change (Canis familiaris [7]): 9.5% | Change (Canis familiaris [8]): 21.5% | Change (Canis familiaris [9]): -6.5% | Change (Canis familiaris [10]): 63.5% | Change (Canis familiaris [11]): -31.25% | Change (Canis familiaris [12]): -15.75%

Structure (SMILES): Oc1ccc(-c2cn(Cc3ccccc3)c(-c3ccccc3)n2)nn1
Change (Canis familiaris [1]): 55% | Change (Canis familiaris [2]): 8.5% | Change (Canis familiaris [3]): 3% | Change (Canis familiaris [4]): 6.5% | Change (Canis familiaris [5]): 21% and 29% and 17% and 28% | Change (Canis familiaris [6]): 3% | Change (Canis familiaris [7]): -1% | Change (Canis familiaris [8]): -1% | Change (Canis familiaris [9]): 8% | Change (Canis familiaris [10]): 8% | Change (Canis familiaris [12]): 3% | Change (Canis familiaris [15]): 2%

Structure (SMILES): O=C1CCC(c2ccc(-n3ccnc3)cc2)=NN1 [IMAZODAN]
Change (Canis familiaris [2]): -0.7% | Change (Canis familiaris [3]): 0% | Change (Canis familiaris [16]): 33.8% | Change (Canis familiaris [4]): -4.1% | Change (Canis familiaris [6]): 19.2% | Change (Canis familiaris [7]): 5.6% | Change (Canis familiaris [8]): 6.2% | Change (Canis familiaris [9]): -5.3% | Change (Canis familiaris [11]): -22.4% | Change (Canis familiaris [12]): -13.2%

Now from value to compound, other results behind:

IC50 [13]: 160 µM
Structure (SMILES): Cn1c(-c2ccc(O)nn2)cnc1-c1ccccc1
Change (Canis familiaris [1]): 17% | Change (Canis familiaris [2]): 1.5% | Change (Canis familiaris [3]): -0.5% | Change (Canis familiaris [4]): 0.75% | Change (Canis familiaris [6]): -3% | Change (Canis familiaris [7]): -1% | Change (Canis familiaris [8]): -1.5% | Change (Canis familiaris [9]): -1.75% | Change (Canis familiaris [10]): -1.5% | Change (Canis familiaris [11]): -2.5% | Change (Canis familiaris [12]): -0.25%

IC50 [13]: 38 µM
Structure (SMILES): Cn1c(C2=NNC(=O)CC2)cnc1-c1ccccc1
Change (Canis familiaris [1]): 30.5% | Change (Canis familiaris [2]): 1.75% | Change (Canis familiaris [3]): 3% | Change (Canis familiaris [4]): 1.75% | Change (Canis familiaris [5]): 7% and 10% and 11% and 16.5% | Change (Canis familiaris [6]): 5% | Change (Canis familiaris [7]): 3.5% | Change (Canis familiaris [8]): 4.5% | Change (Canis familiaris [9]): 1.5% | Change (Canis familiaris [10]): 5.5% | Change (Canis familiaris [11]): -2.25% | Change (Canis familiaris [12]): 0%

IC50 [13]: 12.1 µM
Structure (SMILES): Cn1cc(C2=NNC(=O)CC2)nc1-c1ccccc1
Change (Canis familiaris [1]): 95% | Change (Canis familiaris [2]): -1.2% | Change (Canis familiaris [3]): 3.5% | Change (Canis familiaris [4]): -5% | Change (Canis familiaris [6]): 34% | Change (Canis familiaris [7]): 13% | Change (Canis familiaris [8]): 29.5% | Change (Canis familiaris [9]): -11.8% | Change (Canis familiaris [10]): 29.5% | Change (Canis familiaris [11]): -31.8% | Change (Canis familiaris [12]): -23.2%

IC50 [14]: 128 µM
Structure (SMILES): COc1ccc(-c2nc(C3=NNC(=O)CC3)cn2C)cc1OC
Change (Canis familiaris [1]): 0% | Change (Canis familiaris [2]): -1% | Change (Canis familiaris [3]): 2.5 | Change (Canis familiaris [4]): -1.25% | Change (Canis familiaris [5]): 2% and 2.5% and 9.5% | Change (Canis familiaris [6]): 5% | Change (Canis familiaris [7]): 0.5% | Change (Canis familiaris [8]): 1.5% | Change (Canis familiaris [9]): -0.25% | Change (Canis familiaris [10]): 8.5% | Change (Canis familiaris [11]): 1.5% | Change (Canis familiaris [12]): 0%

IC50 [13]: 75 µM
Structure (SMILES): COc1ccc(-c2nc(-c3ccc(O)nn3)cn2C)cc1OC
Change (Canis familiaris [1]): 13% | Change (Canis familiaris [2]): 0% | Change (Canis familiaris [3]): 1.5% | Change (Canis familiaris [4]): 1.5% | Change (Canis familiaris [5]): 3.5% and 6% and 4.5% and 5% | Change (Canis familiaris [6]): -1% | Change (Canis familiaris [7]): 1% | Change (Canis familiaris [8]): -0.5% | Change (Canis familiaris [9]): 0% | Change (Canis familiaris [10]): 0.5% | Change (Canis familiaris [11]): -4.5% | Change (Canis familiaris [12]): -1%

— ChEMBL document CHEMBL1123399, “Cardiotonic agents. 3. Synthesis and biological activity of novel 6-(substituted 1H-imidazol-4(5)-yl)-3(2H)-pyridazinones” (J Med Chem, 1986)
